# Measured values taken from ChEMBL document CHEMBL4138235, “Discovery of aliphatic-chain hydroxamates containing indole derivatives with potent class I histone deacetylase inhibitory activities” (Eur J Med Chem, 2018).
# Columns and labels:
# [1] = Inhibition of class 1 HDAC in human HeLa nuclear extracts using Boc-Lys(Ac)-AMC as substrate preincubated for 5 mins followed by substrate addition measured after 30 mins by fluorescence assay
# PC-3 = experiment: Cytotoxicity against human PC3 cells assessed as growth inhibition after 48 hrs by SRB assay; type: functional, cell-based; conditions: PC-3, 48 h
# A549 = experiment: Cytotoxicity against human A549 cells assessed as growth inhibition after 48 hrs by SRB assay; type: functional, cell-based; conditions: A549, 48 h
# Histone deacetylase 1 = Histone deacetylase 1 (Homo sapiens, UniProt Q13547); experiment: Inhibition of C-terminal FLAG/His-tagged full length recombinant human HDAC1 expressed in baculovirus infected Sf9 insect cells using KI 177 as substrate preincubated for 5 mins followed by substrate addition measured after 30 mins by fluorescence assay
# Chain of Histone deacetylase 1 (Q13547 whole entry): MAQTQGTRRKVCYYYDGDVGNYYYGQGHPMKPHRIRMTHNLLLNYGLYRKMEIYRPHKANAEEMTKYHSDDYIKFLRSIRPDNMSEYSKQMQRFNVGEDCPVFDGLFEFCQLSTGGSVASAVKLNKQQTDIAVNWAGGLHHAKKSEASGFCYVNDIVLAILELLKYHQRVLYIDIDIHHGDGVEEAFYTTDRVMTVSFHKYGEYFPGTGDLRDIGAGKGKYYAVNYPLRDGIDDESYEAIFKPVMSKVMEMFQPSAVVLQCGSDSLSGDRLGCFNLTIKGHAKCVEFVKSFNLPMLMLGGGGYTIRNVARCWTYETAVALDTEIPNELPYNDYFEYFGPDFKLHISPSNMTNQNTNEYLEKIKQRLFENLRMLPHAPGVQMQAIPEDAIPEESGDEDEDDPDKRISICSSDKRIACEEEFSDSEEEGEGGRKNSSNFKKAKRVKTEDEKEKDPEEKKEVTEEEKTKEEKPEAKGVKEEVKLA
# Histone deacetylase 2 [2] = target: T1, Histone deacetylase 2 (Homo sapiens, UniProt Q92769); experiment: biochemical; type: cell-based, Sf9
# T1 sequence (Q92769 whole entry): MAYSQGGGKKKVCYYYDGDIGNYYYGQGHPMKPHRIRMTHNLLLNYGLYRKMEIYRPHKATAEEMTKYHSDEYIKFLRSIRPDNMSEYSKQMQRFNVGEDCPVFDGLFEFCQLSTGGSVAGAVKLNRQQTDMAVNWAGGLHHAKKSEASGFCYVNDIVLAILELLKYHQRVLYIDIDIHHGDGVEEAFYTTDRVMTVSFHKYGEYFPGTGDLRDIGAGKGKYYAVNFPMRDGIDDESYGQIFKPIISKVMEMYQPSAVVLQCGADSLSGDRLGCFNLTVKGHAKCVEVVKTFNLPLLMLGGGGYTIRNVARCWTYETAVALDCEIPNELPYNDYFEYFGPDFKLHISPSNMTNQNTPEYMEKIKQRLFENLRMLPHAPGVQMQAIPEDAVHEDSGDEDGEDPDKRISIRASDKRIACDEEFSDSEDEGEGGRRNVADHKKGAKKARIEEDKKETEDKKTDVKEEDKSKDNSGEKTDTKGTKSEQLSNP
# [3] = target: Histone deacetylase 3/Nuclear receptor corepressor 2 (HDAC3/NCoR2) (Homo sapiens, UniProt O15379); experiment: Inhibition of C-terminal His-tagged/N-terminal GST-tagged full length recombinant human HDAC3/NcoR2 expressed in baculovirus infected Sf9 insect cells using KI 177 as substrate preincubated for 5 mins followed by substrate addition measured after 30 mins by fluorescence assay
# Chain of Histone deacetylase 3/Nuclear receptor corepressor 2 (HDAC3/NCoR2) (O15379 whole entry, the tested form may be a part): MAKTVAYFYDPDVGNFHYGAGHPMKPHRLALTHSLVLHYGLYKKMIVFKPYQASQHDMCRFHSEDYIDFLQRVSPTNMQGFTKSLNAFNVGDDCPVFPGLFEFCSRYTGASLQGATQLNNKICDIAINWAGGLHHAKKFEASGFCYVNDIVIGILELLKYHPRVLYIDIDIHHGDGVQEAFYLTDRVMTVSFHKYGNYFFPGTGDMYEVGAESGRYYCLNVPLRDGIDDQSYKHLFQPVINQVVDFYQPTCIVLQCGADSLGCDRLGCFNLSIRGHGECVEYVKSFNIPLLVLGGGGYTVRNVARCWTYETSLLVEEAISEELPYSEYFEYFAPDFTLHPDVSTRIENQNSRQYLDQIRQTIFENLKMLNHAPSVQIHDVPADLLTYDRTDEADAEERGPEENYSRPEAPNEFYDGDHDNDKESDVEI
# Chain of Histone deacetylase 3/Nuclear receptor corepressor 2 (HDAC3/NCoR2) (Q9Y618 whole entry, further chain, the tested form may be a part): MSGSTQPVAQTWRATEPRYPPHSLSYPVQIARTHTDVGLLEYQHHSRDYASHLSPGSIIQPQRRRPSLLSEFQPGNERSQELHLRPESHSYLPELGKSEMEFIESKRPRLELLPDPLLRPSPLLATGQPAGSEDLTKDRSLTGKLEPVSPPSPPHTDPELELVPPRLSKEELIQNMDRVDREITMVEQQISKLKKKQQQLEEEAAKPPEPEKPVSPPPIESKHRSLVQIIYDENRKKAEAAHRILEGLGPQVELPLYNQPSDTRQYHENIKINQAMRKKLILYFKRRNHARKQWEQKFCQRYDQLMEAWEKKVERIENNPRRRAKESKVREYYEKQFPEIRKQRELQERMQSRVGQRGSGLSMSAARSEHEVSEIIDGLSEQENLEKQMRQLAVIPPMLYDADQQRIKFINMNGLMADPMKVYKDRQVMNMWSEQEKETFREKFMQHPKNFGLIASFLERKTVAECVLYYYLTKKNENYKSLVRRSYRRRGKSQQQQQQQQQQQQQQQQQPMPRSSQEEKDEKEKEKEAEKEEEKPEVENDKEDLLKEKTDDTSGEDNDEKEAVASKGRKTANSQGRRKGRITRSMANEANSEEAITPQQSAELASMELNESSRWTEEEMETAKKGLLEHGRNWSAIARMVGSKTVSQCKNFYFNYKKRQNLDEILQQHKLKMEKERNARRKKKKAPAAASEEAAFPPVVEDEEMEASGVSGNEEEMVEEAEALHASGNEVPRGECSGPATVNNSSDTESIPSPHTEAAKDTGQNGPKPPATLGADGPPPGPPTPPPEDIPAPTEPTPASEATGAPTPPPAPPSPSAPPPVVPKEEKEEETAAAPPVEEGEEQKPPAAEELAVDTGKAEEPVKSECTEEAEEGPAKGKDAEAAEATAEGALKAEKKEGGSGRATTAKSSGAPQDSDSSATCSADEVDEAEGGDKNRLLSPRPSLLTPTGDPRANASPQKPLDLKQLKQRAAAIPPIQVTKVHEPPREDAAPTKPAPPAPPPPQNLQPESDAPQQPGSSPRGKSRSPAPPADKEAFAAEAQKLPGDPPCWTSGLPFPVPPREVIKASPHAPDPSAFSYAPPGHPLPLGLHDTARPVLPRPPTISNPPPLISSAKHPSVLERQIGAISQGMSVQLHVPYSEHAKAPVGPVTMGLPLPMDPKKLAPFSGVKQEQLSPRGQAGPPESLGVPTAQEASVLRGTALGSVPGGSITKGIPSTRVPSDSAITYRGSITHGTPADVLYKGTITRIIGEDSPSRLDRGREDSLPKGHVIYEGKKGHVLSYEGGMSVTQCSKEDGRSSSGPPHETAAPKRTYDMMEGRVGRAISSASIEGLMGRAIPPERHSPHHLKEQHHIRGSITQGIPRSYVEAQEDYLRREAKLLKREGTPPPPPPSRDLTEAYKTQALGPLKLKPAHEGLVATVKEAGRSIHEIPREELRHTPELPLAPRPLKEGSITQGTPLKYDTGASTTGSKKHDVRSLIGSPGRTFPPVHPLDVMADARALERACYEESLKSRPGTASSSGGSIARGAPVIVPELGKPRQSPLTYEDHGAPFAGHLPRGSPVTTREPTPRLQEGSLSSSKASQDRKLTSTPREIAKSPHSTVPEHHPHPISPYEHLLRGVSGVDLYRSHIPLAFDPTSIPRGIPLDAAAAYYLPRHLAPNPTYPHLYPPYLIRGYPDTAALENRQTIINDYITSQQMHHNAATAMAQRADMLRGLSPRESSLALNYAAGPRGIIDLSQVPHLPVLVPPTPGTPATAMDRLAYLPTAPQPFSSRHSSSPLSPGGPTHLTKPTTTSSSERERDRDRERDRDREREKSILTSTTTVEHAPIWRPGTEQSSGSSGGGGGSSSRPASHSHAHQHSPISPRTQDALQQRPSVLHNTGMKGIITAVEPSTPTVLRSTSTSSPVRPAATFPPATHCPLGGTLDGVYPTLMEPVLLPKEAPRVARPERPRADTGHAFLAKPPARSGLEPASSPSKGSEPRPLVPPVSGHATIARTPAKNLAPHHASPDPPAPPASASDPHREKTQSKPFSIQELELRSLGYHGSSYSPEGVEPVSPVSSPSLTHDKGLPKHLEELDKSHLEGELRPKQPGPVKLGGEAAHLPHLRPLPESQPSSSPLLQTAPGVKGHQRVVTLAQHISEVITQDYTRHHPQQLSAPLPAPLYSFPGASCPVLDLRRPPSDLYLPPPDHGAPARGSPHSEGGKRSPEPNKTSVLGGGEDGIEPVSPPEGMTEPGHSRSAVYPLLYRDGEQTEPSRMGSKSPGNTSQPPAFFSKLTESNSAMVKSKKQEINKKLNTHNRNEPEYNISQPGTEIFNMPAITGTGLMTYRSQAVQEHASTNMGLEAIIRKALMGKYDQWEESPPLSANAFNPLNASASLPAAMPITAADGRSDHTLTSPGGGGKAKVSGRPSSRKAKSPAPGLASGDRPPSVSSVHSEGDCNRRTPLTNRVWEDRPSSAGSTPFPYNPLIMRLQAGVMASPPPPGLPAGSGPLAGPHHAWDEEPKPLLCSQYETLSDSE
# Histone deacetylase 8 = target: T2, Histone deacetylase 8 (Homo sapiens, UniProt Q9BY41); experiment: Inhibition of C-terminal His-tagged recombinant human HDAC8 (1 to 377 residues) expressed in baculovirus infected Sf9 insect cells using Boc-Lys(TFA)-AMC as substrate preincubated for 5 mins followed by substrate addition measured after 30 mins by fluorescence assay
# T2 sequence (Q9BY41 whole entry): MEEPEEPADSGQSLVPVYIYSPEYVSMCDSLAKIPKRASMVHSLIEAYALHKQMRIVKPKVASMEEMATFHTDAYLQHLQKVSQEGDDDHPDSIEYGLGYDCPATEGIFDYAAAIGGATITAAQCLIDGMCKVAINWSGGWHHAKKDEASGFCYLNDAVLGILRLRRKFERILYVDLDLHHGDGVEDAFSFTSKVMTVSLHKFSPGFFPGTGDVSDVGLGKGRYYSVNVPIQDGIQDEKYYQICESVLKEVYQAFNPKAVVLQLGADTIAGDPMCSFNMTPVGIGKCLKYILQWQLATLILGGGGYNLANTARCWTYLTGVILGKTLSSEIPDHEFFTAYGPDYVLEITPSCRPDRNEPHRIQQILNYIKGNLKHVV
# Histone deacetylase 4 = Histone deacetylase 4 (Homo sapiens, UniProt P56524); experiment: Inhibition of N-terminal GST/C-terminal His-tagged recombinant human HDAC4 (648 to 1057 residues) expressed in baculovirus infected Sf9 insect cells using Boc-Lys(TFA)-AMC as substrate preincubated for 5 mins followed by substrate addition measured after 30 mins by fluorescence assay
# Histone deacetylase 5 = Histone deacetylase 5 (Homo sapiens, UniProt Q9UQL6); experiment: Inhibition of full length recombinant human HDAC5 preincubated for 5 mins followed by substrate addition measured after 30 mins by fluorescence assay
# Histone deacetylase 7 = target: T3, Histone deacetylase 7 (Homo sapiens, UniProt Q8WUI4); experiment: Inhibition of N-terminal GST-tagged human HDAC7 expressed in baculovirus infected Sf9 insect cells preincubated for 5 mins followed by substrate addition measured after 30 mins by fluorescence assay
# T3 sequence (Q8WUI4 whole entry): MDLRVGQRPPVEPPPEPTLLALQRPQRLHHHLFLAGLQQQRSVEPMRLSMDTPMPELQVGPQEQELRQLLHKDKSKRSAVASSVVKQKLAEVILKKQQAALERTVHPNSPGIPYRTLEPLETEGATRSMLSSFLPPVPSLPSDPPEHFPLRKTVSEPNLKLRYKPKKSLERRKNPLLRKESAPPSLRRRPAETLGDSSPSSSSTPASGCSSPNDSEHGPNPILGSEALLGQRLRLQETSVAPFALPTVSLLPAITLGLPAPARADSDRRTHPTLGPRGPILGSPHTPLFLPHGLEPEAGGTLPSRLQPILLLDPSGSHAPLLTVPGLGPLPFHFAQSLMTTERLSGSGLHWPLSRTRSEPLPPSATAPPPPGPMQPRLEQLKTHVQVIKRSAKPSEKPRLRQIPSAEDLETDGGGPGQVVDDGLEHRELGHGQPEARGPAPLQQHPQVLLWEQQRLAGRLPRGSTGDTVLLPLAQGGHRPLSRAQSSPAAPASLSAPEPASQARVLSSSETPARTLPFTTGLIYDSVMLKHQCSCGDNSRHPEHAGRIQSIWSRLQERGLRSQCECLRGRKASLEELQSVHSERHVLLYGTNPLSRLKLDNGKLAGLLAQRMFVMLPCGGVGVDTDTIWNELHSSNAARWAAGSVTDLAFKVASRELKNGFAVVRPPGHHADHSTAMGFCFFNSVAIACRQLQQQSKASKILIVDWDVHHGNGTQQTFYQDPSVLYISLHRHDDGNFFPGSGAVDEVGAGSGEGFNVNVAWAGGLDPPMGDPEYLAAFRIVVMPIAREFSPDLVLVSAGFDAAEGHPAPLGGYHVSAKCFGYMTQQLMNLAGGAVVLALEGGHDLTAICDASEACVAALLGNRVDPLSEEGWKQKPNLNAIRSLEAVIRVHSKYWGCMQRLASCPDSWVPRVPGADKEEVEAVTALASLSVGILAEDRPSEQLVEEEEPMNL
# Histone deacetylase 9 = Histone deacetylase 9 (Homo sapiens, UniProt Q9UKV0); experiment: Inhibition of C-terminal His-tagged recombinant human HDAC9 expressed in baculovirus infected Sf9 insect cells preincubated for 5 mins followed by substrate addition measured after 30 mins by fluorescence assay
# Chain of Histone deacetylase 9 (Q9UKV0 whole entry): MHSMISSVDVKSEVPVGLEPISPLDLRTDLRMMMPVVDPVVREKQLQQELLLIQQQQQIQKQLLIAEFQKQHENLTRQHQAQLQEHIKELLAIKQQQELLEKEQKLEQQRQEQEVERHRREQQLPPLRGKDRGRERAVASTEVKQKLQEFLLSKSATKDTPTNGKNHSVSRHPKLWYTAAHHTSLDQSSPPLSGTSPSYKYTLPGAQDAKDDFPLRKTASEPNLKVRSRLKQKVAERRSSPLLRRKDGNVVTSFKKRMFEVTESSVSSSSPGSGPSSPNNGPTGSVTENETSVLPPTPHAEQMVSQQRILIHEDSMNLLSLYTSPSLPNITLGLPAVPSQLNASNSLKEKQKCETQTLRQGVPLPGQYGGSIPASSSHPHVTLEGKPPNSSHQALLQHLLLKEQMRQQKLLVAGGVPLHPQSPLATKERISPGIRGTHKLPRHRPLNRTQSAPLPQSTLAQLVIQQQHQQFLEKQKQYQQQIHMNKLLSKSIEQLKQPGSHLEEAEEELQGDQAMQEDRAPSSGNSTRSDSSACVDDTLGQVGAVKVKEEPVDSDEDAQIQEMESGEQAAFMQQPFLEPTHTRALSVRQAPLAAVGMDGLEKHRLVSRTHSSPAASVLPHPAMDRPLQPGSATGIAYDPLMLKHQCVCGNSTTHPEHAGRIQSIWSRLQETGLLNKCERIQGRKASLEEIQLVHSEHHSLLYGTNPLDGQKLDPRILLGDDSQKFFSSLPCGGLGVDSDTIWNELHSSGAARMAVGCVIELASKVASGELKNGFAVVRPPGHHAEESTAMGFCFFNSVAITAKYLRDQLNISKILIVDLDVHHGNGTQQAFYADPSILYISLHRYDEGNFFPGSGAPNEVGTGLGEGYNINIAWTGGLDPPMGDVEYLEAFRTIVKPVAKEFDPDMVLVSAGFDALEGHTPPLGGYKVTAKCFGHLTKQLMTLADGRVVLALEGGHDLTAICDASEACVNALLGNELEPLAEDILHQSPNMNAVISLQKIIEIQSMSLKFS
# [4] = target: T4, Protein deacetylase HDAC6 (Homo sapiens, UniProt Q9UBN7); experiment: Inhibition of N-terminal GST-tagged human HDAC6 using Boc-Lys(Ac)-AMC as substrate preincubated for 5 mins followed by substrate addition measured after 30 mins by fluorescence assay
# T4 sequence (Q9UBN7 whole entry): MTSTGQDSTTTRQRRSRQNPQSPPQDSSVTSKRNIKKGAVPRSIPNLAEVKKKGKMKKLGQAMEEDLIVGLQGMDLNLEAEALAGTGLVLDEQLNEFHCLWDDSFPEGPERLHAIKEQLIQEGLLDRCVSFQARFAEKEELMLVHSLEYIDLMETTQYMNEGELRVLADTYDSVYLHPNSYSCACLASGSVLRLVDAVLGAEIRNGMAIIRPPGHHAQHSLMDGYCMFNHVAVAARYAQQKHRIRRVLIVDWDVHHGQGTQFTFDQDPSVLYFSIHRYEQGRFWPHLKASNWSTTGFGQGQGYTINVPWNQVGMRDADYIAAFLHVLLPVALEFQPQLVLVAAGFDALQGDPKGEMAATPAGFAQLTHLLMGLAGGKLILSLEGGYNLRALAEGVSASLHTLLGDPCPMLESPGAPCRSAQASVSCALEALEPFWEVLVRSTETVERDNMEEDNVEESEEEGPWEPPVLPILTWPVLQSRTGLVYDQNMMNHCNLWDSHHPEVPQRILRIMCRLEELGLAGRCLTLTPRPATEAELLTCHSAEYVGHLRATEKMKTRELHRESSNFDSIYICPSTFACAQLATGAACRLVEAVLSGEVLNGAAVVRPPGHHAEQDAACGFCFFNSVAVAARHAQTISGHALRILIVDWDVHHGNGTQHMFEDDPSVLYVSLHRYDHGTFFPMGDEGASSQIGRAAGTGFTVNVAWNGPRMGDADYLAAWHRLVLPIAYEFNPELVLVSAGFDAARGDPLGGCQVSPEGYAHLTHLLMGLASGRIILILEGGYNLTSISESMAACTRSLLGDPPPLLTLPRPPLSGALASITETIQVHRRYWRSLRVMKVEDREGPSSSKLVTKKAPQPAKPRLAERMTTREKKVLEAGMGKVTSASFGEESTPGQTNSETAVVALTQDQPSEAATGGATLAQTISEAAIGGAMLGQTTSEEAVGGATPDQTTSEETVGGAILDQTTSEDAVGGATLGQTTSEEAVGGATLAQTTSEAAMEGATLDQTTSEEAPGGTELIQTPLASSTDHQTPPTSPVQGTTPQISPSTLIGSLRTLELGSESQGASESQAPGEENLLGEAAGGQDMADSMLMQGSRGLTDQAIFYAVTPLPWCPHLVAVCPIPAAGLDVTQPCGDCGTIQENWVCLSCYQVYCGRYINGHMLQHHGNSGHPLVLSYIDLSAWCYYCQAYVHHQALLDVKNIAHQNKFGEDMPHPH
# Homo sapiens = species on record: Homo sapiens; experiment: Potency index, ratio of SAHA IC50 to test compound IC50 for class 1 HDAC in human HeLa nuclear extracts
# Summary of the method: (§1)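 Fluorogenic deacetylase assay in 15 mM Tris-HCl pH 8.1, 0.25 mM EDTA, 250 mM NaCl, 10% glycerol. Enzyme and compound preincubated 5 min at 30 °C. Substrates: Boc-Lys(Ac)-AMC for HeLa extract, Boc-Lys(TFA)-AMC for HDAC8, KI 177 for HDAC1/2. Reaction ran 30 min at 30 °C, then trypsin with SAHA developed it 20 min; read at ex 355/em 460 nm. 0.1% DMSO set as 100% and 2 µM SAHA as 0%; run in triplicate; IC50 ratios relative to SAHA.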
# Histone deacetylase 2 [5] = target: T1, Histone deacetylase 2; experiment: Potency index, ratio of SAHA IC50 to test compound IC50 for full length recombinant human HDAC2 expressed in baculovirus infected Sf9 insect cells; summary of the method: as §1
SMILES,IC50 [1] [µM],IC50 (PC-3) [µM],IC50 (A549) [µM],also measured
COc1cc2ccn(CCOc3ccccc3NC(=O)CCCCCCC(=O)NO)c2c(OC)c1OC,0.11,5.6,5.9,–
COc1ccc2c(ccn2CCOc2cccc(NC(=O)CCCCC(=O)NO)c2)c1,0.186,–,–,–
COc1cc2ccn(CCOc3ccc(NC(=O)CCCCCCC(=O)NO)cc3)c2c(OC)c1OC,0.0572,4.4,4.9,–
COc1cc2ccn(CCCCOc3ccc(NC(=O)CCCCCCC(=O)NO)cc3)c2c(OC)c1OC,0.0464,7.7,9.7,–
COc1cc2ccn(CCCOc3ccc(NC(=O)CCCCCCC(=O)NO)cc3)c2c(OC)c1OC,0.139,6.9,5.9,–
COc1ccc2c(ccn2CCOc2cccc(NC(=O)CCCCCCCCC(=O)NO)c2)c1,0.298,–,–,–
COc1cc2ccn(CCCCOc3ccccc3NC(=O)CCCCCCC(=O)NO)c2c(OC)c1OC,0.111,2.4,4.8,–
COc1cc2ccn(CCCOc3ccccc3NC(=O)CCCCCCC(=O)NO)c2c(OC)c1OC,0.111,3.9,5,–
O=C(CCCCCCC(=O)Nc1cccc(OCCn2ccc3cc(Br)ccc32)c1)NO,0.0413,–,–,–

# These reach a lower IC50 [1]. Values come first.
IC50 [1] [µM],SMILES,IC50 (PC-3) [µM],IC50 (A549) [µM],also measured
0.0178,COc1cc2ccn(CCCCOc3cccc(NC(=O)CCCCCCC(=O)NO)c3)c2c(OC)c1OC,2.1,2.4,IC50 (Histone deacetylase 1): 0.0293 µM; IC50 (Histone deacetylase 2 [2]): 1 µM; IC50 [3]: 0.108 µM; IC50 (Histone deacetylase 8): 0.752 µM; IC50 (Histone deacetylase 4): > 10 µM; IC50 (Histone deacetylase 5): > 10 µM; IC50 (Histone deacetylase 7): > 10 µM; IC50 (Histone deacetylase 9): > 10 µM; IC50 [4]: 0.0085 µM; Ratio IC50 (Homo sapiens): 2 to 5
0.0115,COc1cc2ccn(CCOc3cccc(NC(=O)CCCCCCC(=O)NO)c3)c2c(OC)c1OC,1.3,2.4,IC50 (Histone deacetylase 1): 0.0111 µM; IC50 (Histone deacetylase 2 [2]): 0.111 µM; IC50 [3]: 0.0725 µM; IC50 (Histone deacetylase 8): 0.421 µM; IC50 (Histone deacetylase 4): > 10 µM; IC50 (Histone deacetylase 5): > 10 µM; IC50 (Histone deacetylase 7): > 10 µM; IC50 (Histone deacetylase 9): > 10 µM; IC50 [4]: 0.0096 µM; Ratio IC50 (Histone deacetylase 2 [5]): 2; Ratio IC50 (Homo sapiens): 2 to 5
0.0231,O=C(CCCCCCC(=O)Nc1cccc(OCCn2ccc3ccccc32)c1)NO,–,–,–
0.0149,COc1ccc2ccn(CCOc3cccc(NC(=O)CCCCCCC(=O)NO)c3)c2c1,1.8,4.2,–
0.04,COc1ccc2c(ccn2CCOc2cccc(NC(=O)CCCCCCCC(=O)NO)c2)c1,–,–,–
0.0135,COc1cccc2ccn(CCOc3cccc(NC(=O)CCCCCCC(=O)NO)c3)c12,1.4,1.9,–
0.0225,COc1cc2ccn(CCCOc3cccc(NC(=O)CCCCCCC(=O)NO)c3)c2c(OC)c1OC,2.7,2.7,Ratio IC50 (Homo sapiens): 2 to 5
